Source: PubChem
PP5 primary: blocks human protein phosphatase 5 activity | P53041 | purified PP5c, OMFP substrate fluorescence | inhibition, % at 6.7 µM | hit rate 0.18% among 320,000 | AID 1987;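 active means inhibition above the campaign's mean inhibition across all tested compounds plus 3 SD, cut at about 9.5% in these data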
Target sequence (P53041 whole entry, looked up): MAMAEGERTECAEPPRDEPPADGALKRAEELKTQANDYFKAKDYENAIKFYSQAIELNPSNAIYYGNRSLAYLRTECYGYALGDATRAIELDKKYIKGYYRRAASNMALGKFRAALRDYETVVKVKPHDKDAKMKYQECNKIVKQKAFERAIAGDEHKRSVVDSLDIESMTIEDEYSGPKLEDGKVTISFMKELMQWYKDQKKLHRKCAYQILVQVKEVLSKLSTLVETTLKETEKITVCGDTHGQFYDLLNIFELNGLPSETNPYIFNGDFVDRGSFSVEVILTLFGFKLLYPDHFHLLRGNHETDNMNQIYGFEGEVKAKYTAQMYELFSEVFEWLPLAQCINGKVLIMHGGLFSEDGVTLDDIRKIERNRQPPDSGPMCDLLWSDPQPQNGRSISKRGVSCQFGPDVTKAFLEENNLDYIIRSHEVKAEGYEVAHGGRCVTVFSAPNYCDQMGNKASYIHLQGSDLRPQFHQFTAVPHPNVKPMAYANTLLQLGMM
STEP block: inhibitors of human striatal-enriched phosphatase STEP; P54829; recombinant STEP, OMFP fluorogenic substrate, fluorescence; inhibition, % at 20 µM; hit rate 0.25% among 360,000;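 active means inhibition at 20 µM, scaled per plate between control wells, above about 37%, limit read from the data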
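Material: STEP (striatal-enriched tyrosine phosphatase) enzyme, cell-free; Compound dosing: 20 µM single dose in 1% DMSO; Technique: fluorescence read at 480 nm ex / 540 nm em; Times: reaction 20 min, ambient temperature; Medium: 50 mM Bis-Tris pH 6.0 with 2.5 mM DTT and 0.005% Tween 20; Also added: OMFP at 25 µM.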
LMPTP block: LMPTP (human) inhibition. P24666. recombinant LMPTP-A, OMFP fluorogenic substrate, fluorescence intensity. inhibition, % at 20 µM. hit rate 0.22% among 360,000;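 active means compounds that cut the enzyme signal by at least half of the control window in the single-dose screen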
Target sequence (P24666 whole entry, looked up): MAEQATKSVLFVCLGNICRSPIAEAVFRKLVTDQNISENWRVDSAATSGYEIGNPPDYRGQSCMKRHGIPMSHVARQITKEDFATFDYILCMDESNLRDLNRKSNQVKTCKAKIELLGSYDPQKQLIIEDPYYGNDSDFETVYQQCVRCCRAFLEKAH
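material = LMPTP-A | quantity = 0.625 nM enzyme | reagent = OMFP substrate, 400 µM final | buffer or medium = Bis-Tris pH 6.0, DTT, detergent | detection = endpoint fluorescence intensity from OMFP dephosphorylation | dosing = single 20 µM dose | read-out basis = % inhibition relative to no-enzyme and uninhibited control wells | control set = no-enzyme and uninhibited controls | timing = 50 min at room temperature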
Scp1 inh: inhibitors of human Scp-1 phosphatase; Q9GZU7; Recombinant Scp1, phosphopeptide, malachite green phosphate absorbance; inhibition, % at 20 µM; hit rate 0.88% among 340,000; AID 493091;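 active means inhibition above about 50% at 20 µM, limit read from the data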
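Incubation: 45 min enzyme reaction at room temperature / System: truncated SCP-1 phosphatase (76-261aa) / Reagent: Phospho 17-mer peptide substrate / Buffer or medium: Acidic Tris acetate buffer with magnesium and detergent / Signal: absorbance at 630 nm / Doses: one concentration, 20 µM, with 1.0% DMSO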
PP1 counter: PP1-alpha (human) inhibition in PP5 counter-screen. P62136. AID 2235. inhibition, % at 6.7 µM. hit rate 0.9% among 320,000. purified PP1alpha, OMFP fluorescence;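 active means inhibition above the mean inhibition of all tested compounds plus 3 SD, computed separately for each screening campaign, cut at about 15% in these data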
Scp-1 conf: Scp-1 (human) inhibition, single-dose confirmed; shares compounds with Scp1 inh; recombinant SCP-1 catalytic domain, phosphate release, malachite green absorbance; inhibition, % at 20 µM; hit rate 61% among 2,500; AID 540281
Scp-1 MG ctr: colorimetric interference in Scp-1 counter-screen. shares compounds with Scp1 inh. Colorimetric interference counterscreen, malachite green absorbance 630 nm. apparent inhibition (interference), % at 20 µM. 2,500 tested, under 10 active;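 further: compounds added after enzyme reaction finished so only phosphate colour detection is probed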
Scp1 DSF: Scp-1 (human) binding by thermal shift; shares compounds with Scp1 inh; Recombinant SCP1, Sypro Orange thermal shift Tm; AID 540329; thermal shift relative to vanadate control, % at 40 µM; hit rate 25% among 1,500;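 active means substances whose mean melting-temperature shift, as a percentage of the reference inhibitor's shift, reaches about 5.3%, limit read from the data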
Of the large screens only hits and unclear results are named; the others gave an inactive call (follow-up assays come after a bar, where shown); ! = not active in a repeat. An excerpt weighted towards active compounds, which were near 1.9% of everything screened.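 How the source made its calls, unless noted: active means inhibition of at least 30% at 20 µM; inactive means the rest.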

CCN(CC)S(=O)(=O)c1cc(OC)ccc1N=Nc1ccc(O)c2ncccc12	none (no result: PP5 primary, PP1 counter)
C[C@@H]1CN([C@@H](C)CO)C(=O)Cc2cc(NS(=O)(=O)c3cn(C)cn3)ccc2O[C@@H]1CN(C)C(=O)Nc1ccccc1	Scp1 inh 88 (no result: PP5 primary, PP1 counter) | Scp-1 conf 62 | Scp-1 MG ctr inactive | Scp1 DSF inactive
O=C(CCCc1c[nH]c2ccccc12)Nc1ccc2ccccc2c1	Scp1 inh 59 | Scp-1 conf inactive | Scp-1 MG ctr inactive
CCc1ccc(NC(=O)COC(=O)/C=C/c2ccco2)cc1	Scp1 inh 67.4 (no result: PP5 primary, PP1 counter) | Scp-1 conf 62.6 | Scp-1 MG ctr inactive | Scp1 DSF inactive
CCN(CC(=O)Nc1c(F)cccc1F)C(=O)c1cccc(-n2cccc2)c1	Scp1 inh 74.5 | Scp-1 conf 57.2 | Scp-1 MG ctr inactive | Scp1 DSF inactive
O=C(O)CNC(=O)CC1S/C(=N/N=C2/NC(=O)CS2)NC1=O (stereo not drawn)	Scp1 inh 71.6 | Scp-1 conf 68.6 | Scp-1 MG ctr inactive | Scp1 DSF inactive
CCOC(=O)C1(C)C(C(=O)OC)=C(c2ccc(OC)cc2)c2ccccc2N1C(=O)OC (stereo not drawn)	Scp1 inh 95.6 (no result: PP5 primary, PP1 counter) | Scp-1 conf 56.5 | Scp-1 MG ctr inactive | Scp1 DSF inactive
O=C1NC(=Nc2ccccc2)S/C1=C\c1cccnc1	Scp1 inh 67 | Scp-1 conf inactive | Scp-1 MG ctr inactive
COc1ccc(CN2CC(C(=O)NCCC3=CCCCC3)CC2=O)cc1 (stereo not drawn)	none
NC(=O)C1(N2CCCCC2)CCN(C(=S)Nc2ccccc2)CC1	none
c1ccc(C2[C@H]3CN(Cc4cccnc4)[C@H](c4ccccc4)C34CC2(c2ccccc2)C4)cc1 (stereo partly drawn)	none
O=C(N/N=C/c1ccc2c(c1)OCO2)c1cc(-c2ccco2)nc2ccccc12	Scp1 inh 67 (no result: PP5 primary, PP1 counter) | Scp-1 conf 46 | Scp-1 MG ctr inactive | Scp1 DSF inactive
O=C1CCCC(O)=C1Sc1ccccc1C(=O)O	Scp1 inh 56.7 | Scp-1 conf 36.8 | Scp-1 MG ctr inactive | Scp1 DSF inactive
CC1CCCC(C)N1c1nnc(NC(=O)Cn2c(=O)oc3ccccc32)s1 (stereo not drawn)	Scp1 inh 95 | Scp-1 conf inactive | Scp-1 MG ctr inactive
CCC(=O)Nc1ccc(C(=O)COC(=O)CCN2C(=O)C3CC=CCC3C2=O)cc1 (stereo not drawn)	none
Cc1ccccc1-n1c(SC/C(O)=C(\C#N)c2nc3ccccc3[nH]2)nnc1-c1ccncc1	none
O=C(O)c1ccc2c(=O)n3c(nc2c1)/C(=C/c1ccc(Cl)c(Cl)c1)CC3	Scp1 inh 55 | Scp-1 conf inactive | Scp-1 MG ctr inactive
COCCN(C(=O)C1CCN(C(=O)c2ccccc2C)CC1)c1c(N)n(CC(C)C)c(=O)[nH]c1=O	Scp1 inh 63 | Scp-1 conf 77 | Scp-1 MG ctr inactive | Scp1 DSF inactive
COC(=O)C1=CN(Cc2ccc(OC)c(OC)c2)C=C(C(=O)OC)C1c1cccc(F)c1	none
NC(=O)c1ccc(NC(=O)COc2ccc(-n3cnnn3)cc2)cc1	none
CC1(c2ccccc2)NC(=O)N(CC(=O)N2CCN(S(=O)(=O)c3ccccc3[N+](=O)[O-])CC2)C1=O (stereo not drawn)	Scp1 inh 50 | Scp-1 conf inactive | Scp-1 MG ctr inactive
Clc1ccc(-c2nnc3sc(-c4ccc(Br)o4)nn23)c(Cl)c1	none
CCn1c(SCC(=O)N/N=C/C(C)=C/c2ccco2)nnc1-c1ccccc1	Scp1 inh 88.0 | Scp-1 conf 50.4 | Scp-1 MG ctr inactive | Scp1 DSF inactive
CCOc1ccc(N(CC(=O)Nc2cccc(C)c2C)S(=O)(=O)c2c(C)[nH]c(=O)[nH]c2=O)cc1	none
CN(Cc1ccccc1)C(=O)COC(=O)/C=C/c1ccco1	Scp1 inh 65 | Scp-1 conf 62 | Scp-1 MG ctr inactive | Scp1 DSF inactive
CCCSc1nc(C)c(-c2csc(C(C#N)=C3CCCC3)n2)cc1C#N	Scp1 inh 57.3 | Scp-1 conf 59.9 | Scp-1 MG ctr inactive | Scp1 DSF inactive
O=C(CSc1ncn(-c2ccccc2)n1)Nc1nc2c(s1)CCCC2	Scp1 inh 79 | Scp-1 conf 64 | Scp-1 MG ctr inactive | Scp1 DSF inactive
COc1ccc(S(=O)(=O)Cc2ccc(C(=O)N3CCc4ccccc4C3)o2)cc1	none
COc1ccc(CCC(=O)Nc2cc(Cl)ccc2N2CCN(C)CC2)cc1	none (no result: STEP block, LMPTP block)
CCn1c(N)nc2c1c(=O)n(C)c(=O)n2C	none
O=C(COc1ccc2oc(-c3ccco3)cc(=O)c2c1)N1CCCCC1	Scp1 inh 59.5 | Scp-1 conf 44.1 | Scp-1 MG ctr inactive | Scp1 DSF inactive
CCCC(NC(=O)Cc1c(C)c2cc3c(C)c(C)oc3c(C)c2oc1=O)C(=O)N[C@@H](Cc1ccccc1)C(=O)O (stereo partly drawn)	Scp1 inh 98 | Scp-1 conf 88 | Scp-1 MG ctr inactive | Scp1 DSF inactive
Cc1ccc(OCC(=O)NNC(=O)Cn2nnc(-c3ccccc3)n2)cc1	Scp1 inh 53 | Scp-1 conf 41 | Scp-1 MG ctr inactive | Scp1 DSF inactive
CCOc1ccc(C(=O)N/N=C/c2cc(Cl)ccc2[N+](=O)[O-])cc1	Scp1 inh 102.7 | Scp-1 conf 48.1 | Scp-1 MG ctr inactive | Scp1 DSF inactive
C(=C\c1ccco1)/C1=NN(c2ccccc2)C(c2ccco2)C1 (stereo not drawn)	none
Cc1noc(C)c1S(=O)(=O)N(C)C[C@H]1Oc2ccc(NS(=O)(=O)c3cn(C)cn3)cc2C(=O)N([C@H](C)CO)C[C@@H]1C	Scp1 inh 53 (no result: PP5 primary, PP1 counter) | Scp-1 conf inactive | Scp-1 MG ctr inactive
O=C(NC1CCCCC1)c1ccc(NS(=O)(=O)c2cccc3cccnc23)cc1	none
O=C(NCCc1ccc(Cl)cc1)C1CCN(S(=O)(=O)c2ccc(Br)s2)CC1	none
Cc1ccc(NC(=S)NC(=O)CC2CC(C)(C)OC2=O)cc1 (stereo not drawn)	none
O=C(Nc1ccccc1)N1CCC(n2c(=O)[nH]c3ccccc32)CC1	none
COc1cc(/C=N/Nc2nnc3c(n2)[nH]c2ccccc23)ccc1O	none
C#CCSc1nsc(SCC#C)c1C#N	Scp1 inh 80 | Scp-1 conf 66 | Scp-1 MG ctr inactive | Scp1 DSF inactive
CCN(CCCCN1C(=O)c2ccccc2C1=O)c1ccc2c(c1)C(=O)N(C)C2=O	Scp1 inh 67.5 | Scp-1 conf 68.2 | Scp-1 MG ctr inactive | Scp1 DSF inactive
CC(OC(=O)c1ccccn1)C(=O)Nc1ccc2c(c1)OCCO2 (stereo not drawn)	none
CCCc1c(C(=O)N/N=C/c2ccc(C)s2)nnn1-c1nonc1N	Scp1 inh 60.9 | Scp-1 conf inactive | Scp-1 MG ctr inactive
N#C/C(=C\c1ccc(/C=C(/C#N)c2nn(CCO)c(N)c2C#N)cc1)c1nn(CCO)c(N)c1C#N	Scp1 inh 68 | Scp-1 conf inactive | Scp-1 MG ctr inactive
O=C(O)[C@H]1Cc2ccccc2CN1S(=O)(=O)c1ccc(F)cc1	none
